GalR3 antag: human GalR3 antagonism; O60755; HEK293 GalR3-CNG cAMP membrane potential fluorescence; galR3 body fused to GalR1 C-terminus; inhibition, % at 3 µM; AID 651719; actives 0.44% (n = 360,000);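 active means inhibition above the screen-wide average plus 3 SD, cut at about 13% in these data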;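 further: forskolin and galanin both at EC90 stimulate the cells; cAMP rise reported by CNG channel membrane potential dye signal; 0% = forskolin plus galanin with DMSO and 100% = forskolin alone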
TAAR1 antagonist: antagonists of human TAAR1 | inhibition, % at 3 µM | Q96RJ0 | actives 1.5% (n = 360,000) | AID 624466 | CHO RD-HGA16 TAAR1, Fluo-8 calcium fluorescence, antagonist;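 active means inhibition above a per-plate cutoff, the mean inhibition of test compounds on that plate plus 3 SD, cut at about 49% in these data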;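 further: 0% = DMSO plus EC80 beta-PEA response and 100% = DMSO alone without agonist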
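Assay system: RD-HGA16 CHO cells with stable hTAAR1 and Gα16 / Reagent: EC80 β-phenethylamine stimulus / Doses: 3 µM, single point / Timing: dye loading 75 min at 37 °C, then 30 min room temperature / Measured by: Fluo-8 intracellular calcium dye fluorescence, real-time kinetic reads / Controls: vehicle wells and EC80 agonist wells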
CHO parental Ca: counter-screen for OX1R antagonists: effect in parental CHO cells; parental CHO-K1, ATP-induced calcium, Fluo-8 fluorescence; AID 463079; actives 0.63% (n = 330,000); inhibition, % at 5.6 µM;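 active means inhibition above that plate's mean sample inhibition plus 3 SD, cut at about 26% in these data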;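 further: 0% = ATP-challenged DMSO wells and 100% = DMSO wells without ATP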
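Assay system: parental CHO cells; Read-out basis: percent inhibition of ATP-evoked calcium rise, normalized to controls; Benchmarks: ATP and no-ATP DMSO wells; Compound dosing: single nominal dose of 5.6 µM per compound; Signal: Fluo-8 calcium dye fluorescence; Also added: ATP as calcium-mobilizing challenge; Repeats: singlicate.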
TAAR1 agonist: human TAAR1 agonism | Q96RJ0 | CHO RD-HGA16 TAAR1, Fluo-8 calcium fluorescence; vehicle wells 0%, saturating PEA agonist 100% | activation, % at 3 µM | actives 0.99% (n = 360,000);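 active means activation above the mean activation of all test compounds in the run plus 3 SD, cut at about 38% in these data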
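Repeats: no replicates (n 1) | Material: CHO-derived RD-HGA16 cells with stable Gα16 and human TAAR1 | Technique: Kinetic Fluo-8 calcium fluorescence | Schedule: 17-24 h seeding, 75 min 37 °C dye, 30 min RT | Evaluation: % activation from peak over basal fluorescence ratio, DMSO-to-PEA scaled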
OX1R antag-1: blocks the human orexin 1 receptor; O43613; OX1R-expressing cells, FRET antagonist read-out; inhibition, % at 6.6 µM; actives 1.8% (n = 330,000); in the data active means inhibition mostly above about 38%, no sharp cut-off; inactive means mostly below about 40%;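 further: 0% = agonist challenge alone and 100% = reference antagonist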
Target sequence (O43613 whole entry, looked up): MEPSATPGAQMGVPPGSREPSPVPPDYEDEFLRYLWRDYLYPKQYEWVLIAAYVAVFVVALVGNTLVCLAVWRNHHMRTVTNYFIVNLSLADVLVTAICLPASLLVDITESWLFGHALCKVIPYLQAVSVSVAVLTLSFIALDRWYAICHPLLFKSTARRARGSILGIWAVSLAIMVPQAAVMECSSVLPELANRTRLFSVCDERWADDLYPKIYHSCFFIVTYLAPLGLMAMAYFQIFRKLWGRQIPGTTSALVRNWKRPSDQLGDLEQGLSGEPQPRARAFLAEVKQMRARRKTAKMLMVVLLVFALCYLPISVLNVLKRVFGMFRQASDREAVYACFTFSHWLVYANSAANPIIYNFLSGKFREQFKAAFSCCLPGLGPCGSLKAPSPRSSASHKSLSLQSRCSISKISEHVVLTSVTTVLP
OX1R antag-2: antagonists of human orexin 1 receptor; O43613; CHO/OX1R cells, Fluo-8 calcium fluorescence, orexin A; inhibition, % at 5 µM; actives 0.43% (n = 330,000);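 active means inhibition above its plate's threshold, mean inhibition of all tested compounds on the plate plus 3 SD, cut at about 37% in these data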;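 further: 0% = orexin A challenge wells and 100% = SB-334867-A antagonist wells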
* marks the source's active call; other numbers are inactive results; / = not tested or not shown. Rows were chosen to be rich in hits. Some 4.2% of all compounds tested hit in one or more screens of this group.

SMILES	GalR3 antag	TAAR1 antagonist	CHO parental Ca	TAAR1 agonist	OX1R antag-1	OX1R antag-2
CC(C)Cn1c(N)c(C(=O)NCC2CCCO2)c2nc3ccccc3nc21 (stereo unspecified)	-6	27	-24	20	17	-10
CCOC(=O)C(Cc1ccccc1)NC(=O)CCCC(=O)c1ccccc1 (stereo unspecified)	-9	-8	47*	1	16	11
COc1ccccc1C(=O)NC1CCCc2ccccc21 (stereo unspecified)	-8	-12	-22	-1	25	-36
CCOC(=O)c1ccc(N=c2ssnc2Cl)cc1	-4	27	/	35	/	/
O=C(Nc1c[nH]c(=O)[nH]c1=O)c1cc([N+](=O)[O-])cc([N+](=O)[O-])c1	-9	2	0	3	69*	-1
CCCC(C)NC(=O)c1ccccc1SC (stereo unspecified)	2	-13	7	4	17	5
Oc1ccccc1CNCC12CC3CC(CC(C3)C1)C2	-4	-10	-12	3	-2	-14
Cc1nn(C)c(C)c1NC(=O)Nc1ccc(Cl)c(Cl)c1	-6	-2	44*	12	26	20
CCn1c(SCc2nc(-c3ccccc3)no2)nc2ccccc21	0	-13	-10	4	54*	1
O=C(Nc1cccc(S(=O)(=O)NC2=NCCCCC2)c1)c1cc(-c2ccc(Cl)cc2)nc2ccccc12	-4	33	3	4	27	-9
O=C(NCc1nnnn1-c1ccc(F)cc1)c1ccc([N+](=O)[O-])o1	-5	-13	4	0	54*	-3
CCOCCCNC(=S)N1CCN(CC)CC1	2	7	1	2	7	4
Cc1noc(C)c1S(=O)(=O)Nc1ccc(C(=O)N2CCN(c3cccc(Cl)c3)CC2)cc1	-2	38	33*	9	26	56*
CCOc1ccc(-n2nnc3c(=O)n(CC(=O)c4ccccc4)cnc32)cc1	/	-24	-1	2	12	3
CCOC(=O)c1ccc(CNCc2ccc(Br)cc2)cc1	-4	-21	-12	3	25	-8
CCOc1cccc(CN2CCN(Cc3ccc(C)o3)C(CCO)C2)c1O (stereo unspecified)	-7	-19	-4	2	4	-7
CCN(CCCNC(=O)CCc1nc(-c2ccc(OC)cc2)no1)c1cccc(C)c1	0	9	-7	3	55*	29
O=C(CC(c1ccccc1)c1ccccc1)Nc1ccc(O)cc1	-8	-1	-13	2	13	-14
CC1CCC2(CC1)NC(=O)N(CC(=O)Nc1ccc(N3CCOCC3)cc1)C2=O (stereo unspecified)	-6	-1	71*	0	7	6
CSc1ccc(/C=N/N(C)S(=O)(=O)c2ccc(C)cc2)cc1	-10	2	63*	-2	15	7
O=[N+]([O-])c1cc([N+](=O)[O-])c2nonc2c1Nc1ccccc1O	-8	-6	/	5	/	/
O=C(Nc1ccc2c(c1)OCCO2)C(=O)c1c[nH]c2ccccc12	-4	54*	4	9	50*	20
CCCN1/C(=C2/SC(=S)N(CC)C2=O)C=Cc2ccccc21	-3	-11	-17	0	14	-15
CC(C)CNC(=S)NC(=O)c1csc([N+](=O)[O-])c1	-1	-7	-20	-2	15	-22
CCOc1ccccc1-c1nc(-c2ccc(NC(=O)Cc3ccc(OC)cc3)cc2)no1	-2	-12	4	5	22	-5
SMILES	GalR3 antag	TAAR1 antagonist	CHO parental Ca	TAAR1 agonist	OX1R antag-1	OX1R antag-2
Cc1ccc(C)c(NC(=S)NNc2ccc(F)cc2F)c1	-4	44	71*	0	17	83*
COc1cccc(C(=O)CSc2nnc(-c3cc(OC)c(OC)c(OC)c3)o2)c1	-2	35	-5	5	18	-22
Cc1ccc(N(Cc2ccc(C(=O)NCCSc3ccccn3)cc2)S(C)(=O)=O)cc1C	-5	-9	-17	5	9	-12
Cc1cccc(OCc2n(CC(=O)OC3CC(C)CCC3C(C)C)c3ccccc3[n+]2C)c1 (stereo unspecified)	/	/	51*	/	6	48*
CCOc1cc(CNC2CCCC2)cc(Cl)c1OCc1ccccc1	-11	19	0	58*	6	0
Cc1cccc(NC(=O)CCN2CCCC(C)C2)c1 (stereo unspecified)	-9	5	-10	2	3	-16
Cc1cc(=O)oc2cc(OCc3nnc(-c4ccccc4Br)o3)ccc12	0	22	1	43*	46	-2
C[C@@H](CO)NC(=O)c1ccc2c3n(nc2c1)-c1ccccc1CO3	-2	-2	-5	9	26	-11
COc1ccccc1NC(=O)c1cc2cc(Br)ccc2cc1O	-10	24	45*	7	19	10
CC(/C=N/Nc1nc2ccccc2[nH]1)=C\c1ccccc1	-6	38	-9	40*	30	1
CN(Cc1cccnc1)C(=O)c1cc(COc2ccc3c(c2)CCCC3)on1	-2	16	40*	4	28	25
Cc1ccc(S(=O)(=O)N(C)/N=C/c2ccc(C(=O)O)cc2)cc1	0	12	-4	-1	27	-9
Nc1ccc(-c2nc3ccc(N)cc3[nH]2)cc1	-1	9	5	13	9	-1
CCCn1c(=O)c(C(=O)NCC2CCCO2)c(O)c2ccccc21 (stereo unspecified)	-4	-12	2	17	6	-18
Cc1cccc(-n2c(SCC(=O)N3CCCC3)nc3n[nH]c(C)c3c2=N)c1	-4	13	-28	5	36*	12
NNc1nc(Nc2ccc([N+](=O)[O-])cc2)nc(N2CCCCCC2)n1	-10	-19	-17	5	14	-28
CCCCCCCCCCn1ccc(=N)cc1	97*	-3	34*	18	23	48*
Cc1ccc(Nc2ccc([N+](=O)[O-])cn2)cc1Cl	-6	54*	/	0	/	/
CCn1c(SCC(=O)Nc2nc(C)c(C)s2)nc2cccnc21	0	9	-23	5	75*	3
O=C(Nc1ccc(Br)cn1)c1ccc(Cl)s1	-12	-7	-31	-1	53*	-21

Compound activity (PubChem)
